The test system of data set [1] is HL-60. Briefly: Induction of apoptosis in human HL-60 cells assessed as viable cells at 3 uM after 48 hrs by Annexin V-FITC/propidium iodide staining based flow cytometric analysis (reference value: 93.4%). In kind it is functional. The conditions noted are these: read-out: Activity. The essentials: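 HL-60 cells (1 × 10^6/well) exposed 48 h to compound dilutions, collected, PBS-washed, resuspended in Annexin V-FITC binding buffer, stained with propidium iodide and Annexin V-FITC for 15 min, then analysed by flow cytometry.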
A general note: Flow cytometry measures light scatter and fluorescence of single cells or particles in a stream.

Data set [2] relates to HL-60. The experiment in a line: Induction of apoptosis in human HL-60 cells at 3 uM measured after 48 hrs by TUNEL staining based fluorescence microscopy. Type of data set: functional, cell-based. The essentials: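 HL-60 cells (1 × 10^6/well) given 3 µM compound or vehicle (0.2% DMSO) for 48 h; washed in cold PBS, fixed in paraformaldehyde 30 min, permeabilised with 0.5% Triton X-100 for 5 min, labelled 60 min with FITC-12-dUTP plus terminal deoxynucleotidyl transferase, washed twice, green fluorescence imaged by microscopy.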

Another data set relates to Jurkat. The experiment in a line: Antiproliferative activity against human Jurkat cells assessed as inhibition of cell proliferation after 48 hrs by MTT assay. Type of data set: functional, cell-based. The method in brief:
(§1)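 Leukemia/myeloma lines grown in RPMI1640 with 10% FBS at 37 °C, 5% CO2; seeded at 3500–4000 cells/well, cultured overnight, then exposed to serial dilutions for 48 h.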

A short description of data set [3]: Stability of the compound in rabbit plasma assessed as decrease in compound degradation incubated up to 12 hrs by HPLC analysis. Type of data set: ADME, cell-free, Oryctolagus cuniculus.
The target in a further data set is T1, Histone deacetylase 8 (Homo sapiens, UniProt Q9BY41).
T1 sequence (Q9BY41 whole entry): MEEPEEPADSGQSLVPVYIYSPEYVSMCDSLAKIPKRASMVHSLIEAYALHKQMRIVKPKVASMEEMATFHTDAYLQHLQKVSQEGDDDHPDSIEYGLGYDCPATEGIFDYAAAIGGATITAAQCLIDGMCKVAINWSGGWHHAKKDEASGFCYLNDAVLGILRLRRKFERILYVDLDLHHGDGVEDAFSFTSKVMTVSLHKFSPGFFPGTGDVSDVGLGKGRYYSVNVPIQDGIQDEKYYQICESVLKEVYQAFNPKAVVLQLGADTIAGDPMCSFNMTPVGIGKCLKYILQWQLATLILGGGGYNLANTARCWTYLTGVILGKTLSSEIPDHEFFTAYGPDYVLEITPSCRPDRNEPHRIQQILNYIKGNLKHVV
Briefly: Inhibition of HDAC8 (unknown origin) using Ac-LeuGlyLys(tfa)-AMC as substrate preincubated for 10 mins followed by substrate addition and further incubated for incubated for 1 hrs by fluorescence microtiter plate reader assay.

For data set [4], the system named is HL-60. The experiment in a line: Antiproliferative activity against human HL-60 cells assessed as inhibition of cell proliferation after 48 hrs by MTT assay. Type of data set: functional, cell-based. The conditions noted are these: HL-60, 48 h. The essentials:
as §1
Background: Tetrazolium dyes change colour on reduction, which living cells bring about.

The target of the next data set is Histone deacetylase 2 (Homo sapiens, UniProt Q92769).
Sequence of Histone deacetylase 2 (Q92769 whole entry): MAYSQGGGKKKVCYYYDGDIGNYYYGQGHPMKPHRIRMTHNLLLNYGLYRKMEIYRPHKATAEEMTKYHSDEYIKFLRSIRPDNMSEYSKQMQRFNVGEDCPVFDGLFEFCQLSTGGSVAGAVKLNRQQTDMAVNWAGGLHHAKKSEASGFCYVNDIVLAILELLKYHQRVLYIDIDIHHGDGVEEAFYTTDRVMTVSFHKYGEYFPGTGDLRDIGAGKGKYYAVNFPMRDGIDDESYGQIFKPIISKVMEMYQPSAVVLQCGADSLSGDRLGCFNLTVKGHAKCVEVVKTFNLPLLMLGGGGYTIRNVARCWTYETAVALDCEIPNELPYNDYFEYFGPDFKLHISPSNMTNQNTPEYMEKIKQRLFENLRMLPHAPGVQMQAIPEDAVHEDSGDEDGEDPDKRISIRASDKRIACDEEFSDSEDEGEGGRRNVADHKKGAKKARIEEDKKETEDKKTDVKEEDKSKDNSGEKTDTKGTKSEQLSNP
Data set [5] addresses T2, Protein deacetylase HDAC6 (Homo sapiens) (UniProt Q9UBN7).
T2 sequence (whole entry): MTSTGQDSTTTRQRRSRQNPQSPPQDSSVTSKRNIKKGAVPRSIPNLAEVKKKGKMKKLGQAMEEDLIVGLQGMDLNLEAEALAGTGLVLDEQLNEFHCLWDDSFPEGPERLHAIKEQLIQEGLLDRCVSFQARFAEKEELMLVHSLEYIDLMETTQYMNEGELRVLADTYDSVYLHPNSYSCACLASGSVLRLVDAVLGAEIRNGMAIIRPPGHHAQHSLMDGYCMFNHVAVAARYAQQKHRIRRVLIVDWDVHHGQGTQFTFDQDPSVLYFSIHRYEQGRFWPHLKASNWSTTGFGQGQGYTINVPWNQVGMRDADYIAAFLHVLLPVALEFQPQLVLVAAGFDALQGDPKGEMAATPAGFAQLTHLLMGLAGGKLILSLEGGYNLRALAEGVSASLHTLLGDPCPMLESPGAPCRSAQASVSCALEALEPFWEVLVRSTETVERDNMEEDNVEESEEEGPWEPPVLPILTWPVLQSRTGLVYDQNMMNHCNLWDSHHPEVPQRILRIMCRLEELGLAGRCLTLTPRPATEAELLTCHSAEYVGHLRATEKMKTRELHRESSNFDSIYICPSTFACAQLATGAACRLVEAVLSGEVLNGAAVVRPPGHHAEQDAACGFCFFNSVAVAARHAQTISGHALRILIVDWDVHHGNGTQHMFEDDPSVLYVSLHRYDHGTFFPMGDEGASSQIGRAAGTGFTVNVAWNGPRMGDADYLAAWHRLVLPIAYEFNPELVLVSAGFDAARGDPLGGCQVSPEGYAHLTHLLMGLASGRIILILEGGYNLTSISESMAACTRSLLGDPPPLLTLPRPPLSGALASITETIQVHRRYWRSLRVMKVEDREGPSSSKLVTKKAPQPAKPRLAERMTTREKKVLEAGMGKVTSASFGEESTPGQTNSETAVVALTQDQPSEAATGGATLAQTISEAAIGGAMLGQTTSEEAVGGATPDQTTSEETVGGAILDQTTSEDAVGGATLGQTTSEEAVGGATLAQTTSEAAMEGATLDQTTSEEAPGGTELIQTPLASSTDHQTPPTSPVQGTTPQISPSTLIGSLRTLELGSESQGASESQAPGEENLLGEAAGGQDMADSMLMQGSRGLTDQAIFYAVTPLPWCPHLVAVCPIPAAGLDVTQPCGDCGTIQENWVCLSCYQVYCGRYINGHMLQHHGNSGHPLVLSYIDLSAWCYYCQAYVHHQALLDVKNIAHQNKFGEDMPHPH
Briefly: Inhibition of HDAC6 in human HL-60 cells assessed as increase in acetylation of alpha tubulin measured up to 24 hrs by Western blot analysis. The conditions noted are these: time hrs <=24. In kind it is cell-based. The essentials: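 HL-60 cells treated 12 h or 24 h, pelleted, lysed in RIPA with 1 mM PMSF on ice 30 min, cleared at 4 °C; lysates run on 12.5% SDS-PAGE, blotted to PVDF, blocked in 5% milk 1 h, probed overnight at 4 °C for acetyl-α-tubulin, acetyl-H3 and GAPDH, secondary 1 h, ECL detection.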
Background: In western blotting, separated proteins are transferred to a membrane and probed.

This note sets out measurements from ChEMBL document CHEMBL4842326, “Design, synthesis and biological evaluation of 3, 4-disubstituted-imidazolidine-2, 5-dione derivatives as HDAC6 selective inhibitors” (Eur J Med Chem, 2021).

Activity calls are given as the source filed them. The calls are words filed in the database; no cut-off is given here.

In general, IC50 refers to the point on the concentration scale where inhibition reaches its midpoint. As to `O=C(NO)c1ccc(CN2C(=O)C(Cc3ccccc3)N(Cc3cccnc3)C2=O)cc1` (racemic), the viability at 3 µM with HL-60 [1] was 79.4%. In addition, the outcome in the data set with HL-60 [2] was Active. The IC50 in the data set on Jurkat was found to be 9.29 µM; against Histone deacetylase 8, 3.44 µM; in the data set with HL-60 [4], 3.23 µM; at Histone deacetylase 2, 12.3 µM. In addition, in data set [3], the Stabilty result is on record as “Stable”. Also, in data set [5], the inhibition entry was “Dose-Dependent Effect”.
